Source: ChEMBL document CHEMBL1139241, “Structure-activity relationship studies of a new series of imidazo[2,1-f]purinones as potent and selective A(3) adenosine receptor antagonists” (Bioorg Med Chem, 2008)

Key:
Adenosine receptor A1 = target: T1, Adenosine receptor A1 (Homo sapiens, UniProt P30542); test: Displacement of [3H]DPCPX from human cloned adenosine A1 receptor expressed in CHO cells; assay type: cell-based
T1 sequence (P30542 whole entry): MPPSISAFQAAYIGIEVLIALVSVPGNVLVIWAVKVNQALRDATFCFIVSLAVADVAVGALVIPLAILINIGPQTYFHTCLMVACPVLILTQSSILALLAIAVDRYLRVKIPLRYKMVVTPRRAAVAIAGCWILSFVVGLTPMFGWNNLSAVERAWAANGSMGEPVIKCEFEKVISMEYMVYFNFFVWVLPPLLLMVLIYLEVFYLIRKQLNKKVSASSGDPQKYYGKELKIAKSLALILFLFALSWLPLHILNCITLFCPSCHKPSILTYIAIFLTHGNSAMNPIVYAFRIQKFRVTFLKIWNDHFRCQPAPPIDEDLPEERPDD

Adenosine receptor A2a = Adenosine receptor A2a (Homo sapiens, UniProt P29274); test: Displacement of [3H]ZM241385 from human cloned adenosine A2A receptor expressed in CHO cells; assay type: cell-based
Adenosine receptor A2b = target: T2, Adenosine receptor A2b (Homo sapiens, UniProt P29275); test: Antagonist activity at human cloned adenosine A2B cells expressed in CHO cells assessed as inhibition of NECA-stimulated cAMP production; assay type: functional, cell-based
T2 sequence (P29275 whole entry): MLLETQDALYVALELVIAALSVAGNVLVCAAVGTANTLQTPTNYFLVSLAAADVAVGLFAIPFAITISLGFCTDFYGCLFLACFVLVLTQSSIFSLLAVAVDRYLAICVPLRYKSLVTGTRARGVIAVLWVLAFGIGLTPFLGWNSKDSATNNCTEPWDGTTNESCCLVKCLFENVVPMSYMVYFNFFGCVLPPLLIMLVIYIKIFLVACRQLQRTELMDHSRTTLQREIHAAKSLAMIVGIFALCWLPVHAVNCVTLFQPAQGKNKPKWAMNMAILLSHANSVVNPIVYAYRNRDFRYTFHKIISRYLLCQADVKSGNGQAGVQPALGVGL
Method in brief: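 CHO cells with human A2B receptor, trypsin-detached, 1×10^6 cells/assay, in buffered salt medium pH 7.4 with 2 IU/ml adenosine deaminase and Ro 20-1724, preincubated 10 min at 37 °C. Antagonism of 100 nM NECA-stimulated cAMP. Stopped with cold 6% TCA, ether-extracted, cAMP measured by [3H]cAMP competition protein binding. IC50 from sigmoid nonlinear regression, n = 4, mean ± SEM.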

Adenosine receptor A3 = target: T3, Adenosine receptor A3 (Homo sapiens, UniProt P0DMS8); test: Displacement of [3H]MRE3008F20 from human cloned adenosine A3 receptor expressed in CHO cells; assay type: cell-based
T3 sequence (P0DMS8 whole entry): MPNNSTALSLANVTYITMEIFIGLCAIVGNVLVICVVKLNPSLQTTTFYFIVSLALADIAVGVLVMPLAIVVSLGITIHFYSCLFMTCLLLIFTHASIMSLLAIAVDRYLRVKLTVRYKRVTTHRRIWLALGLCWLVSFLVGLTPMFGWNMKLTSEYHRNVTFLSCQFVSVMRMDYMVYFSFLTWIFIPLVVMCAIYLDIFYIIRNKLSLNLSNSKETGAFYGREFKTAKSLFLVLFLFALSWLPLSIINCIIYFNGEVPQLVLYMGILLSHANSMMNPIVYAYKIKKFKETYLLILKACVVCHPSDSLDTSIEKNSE

Adenosine receptor A2a, sequence (P29274 whole entry): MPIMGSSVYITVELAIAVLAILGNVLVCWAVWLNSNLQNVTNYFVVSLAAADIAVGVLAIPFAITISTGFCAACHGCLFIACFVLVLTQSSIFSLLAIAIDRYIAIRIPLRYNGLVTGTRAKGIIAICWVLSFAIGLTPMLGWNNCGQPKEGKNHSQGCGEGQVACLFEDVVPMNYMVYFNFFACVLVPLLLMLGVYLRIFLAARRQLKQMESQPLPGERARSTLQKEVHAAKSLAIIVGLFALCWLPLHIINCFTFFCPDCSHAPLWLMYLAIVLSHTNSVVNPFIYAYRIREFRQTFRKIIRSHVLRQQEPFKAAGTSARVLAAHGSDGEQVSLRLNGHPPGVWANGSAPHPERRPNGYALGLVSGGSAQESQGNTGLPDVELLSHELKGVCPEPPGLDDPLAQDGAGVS

Structure (SMILES)	Ki (Adenosine receptor A1) [nM]	Ki (Adenosine receptor A2a) [nM]	IC50 (Adenosine receptor A2b) [nM]	Ki (Adenosine receptor A3) [nM]
CCCn1c(=O)c2c(nc3[nH]c(C)cn32)n(Cc2ccccn2)c1=O	> 1000	> 1000	> 1000	34
Cn1c(=O)c2c(nc3[nH]c(-c4ccccc4)cn32)n(C)c1=O	> 1000	> 1000	> 1000	> 1000
Cc1cn2c(nc3c2c(=O)n(CCCO)c(=O)n3Cc2ccccc2)[nH]1	> 1000	> 1000	> 1000	110
C=CCn1c(=O)c2c(nc3[nH]c(C)cn32)n(Cc2ccccc2)c1=O	> 1000	> 1000	> 1000	5.13
CCCn1c(=O)c2c(nc3[nH]c(-c4ccc(OC)cc4)cn32)n(Cc2ccccc2)c1=O	–	–	> 1000	–
C#CCn1c(=O)c2c(nc3[nH]c(C)cn32)n(Cc2ccccc2)c1=O	> 1000	> 1000	> 1000	15
CCn1c(C)cn2c3c(=O)[nH]c(=O)n(Cc4ccccc4)c3nc12	> 1000	> 1000	> 1000	> 1000
CCCn1c(=O)c2c(nc3[nH]c(-c4ccc(F)cc4)cn32)n(Cc2ccccc2)c1=O	–	–	> 1000	–
CCCn1c(=O)c2c(nc3[nH]c(-c4ccc(-c5ccccc5)cc4)cn32)n(Cc2ccccc2)c1=O	–	–	> 1000	–
CCCn1c(=O)c2c(nc3n(CC)c(C)cn23)n(Cc2ccccc2)c1=O	> 1000	> 1000	> 1000	200

Continued, values first:

Ki (Adenosine receptor A1) [nM]	Ki (Adenosine receptor A2a) [nM]	IC50 (Adenosine receptor A2b) [nM]	Ki (Adenosine receptor A3) [nM]	Structure (SMILES)
> 1000	> 1000	> 1000	57	CCCn1c(=O)c2c(nc3[nH]c(C)cn32)n(Cc2cccnc2)c1=O
> 1000	> 1000	> 1000	148	Cc1cn2c(nc3c2c(=O)[nH]c(=O)n3Cc2ccccc2)[nH]1
–	–	> 1000	–	CCCn1c(=O)c2c(nc3[nH]c(-c4ccccc4)cn32)n(Cc2ccccc2)c1=O
–	–	> 1000	–	CCCn1c(=O)c2c(nc3n2CC(c2ccccc2)=C3)n(Cc2ccccc2)c1=O
> 1000	> 1000	> 1000	20	CCOC(=O)Cn1c(=O)c2c(nc3[nH]c(C)cn32)n(Cc2ccccc2)c1=O
> 1000	> 1000	> 1000	> 1000	Cc1cn2c3c(=O)[nH]c(=O)n(Cc4ccccc4)c3nc2n1C(C)CO (stereo not given)
> 1000	> 1000	> 1000	141	CCCn1c(=O)c2c(nc3[nH]c(C)cn32)n(Cc2ccncc2)c1=O
> 1000	> 1000	> 1000	38	Cc1cn2c(nc3c2c(=O)n(CCO)c(=O)n3Cc2ccccc2)[nH]1
> 1000	> 1000	> 1000	182	CC(=O)Cn1c(=O)c2c(nc3[nH]c(C)cn32)n(Cc2ccccc2)c1=O
> 1000	> 1000	> 1000	98	Cc1cn2c(nc3c2c(=O)n(CCN(C)C)c(=O)n3Cc2ccccc2)[nH]1
